ChEMBL document CHEMBL1641591, “Inhibition of monoamine oxidase by selected C5- and C6-substituted isatin analogues” (Bioorg Med Chem, 2011)

Tests used:
[1] = target: T1, Amine oxidase [flavin-containing] B (Homo sapiens, UniProt P27338); test: Inhibition of human recombinant MAOB expressed in insect cells by fluorescence assay; type: cell-based
T1 sequence (P27338 whole entry): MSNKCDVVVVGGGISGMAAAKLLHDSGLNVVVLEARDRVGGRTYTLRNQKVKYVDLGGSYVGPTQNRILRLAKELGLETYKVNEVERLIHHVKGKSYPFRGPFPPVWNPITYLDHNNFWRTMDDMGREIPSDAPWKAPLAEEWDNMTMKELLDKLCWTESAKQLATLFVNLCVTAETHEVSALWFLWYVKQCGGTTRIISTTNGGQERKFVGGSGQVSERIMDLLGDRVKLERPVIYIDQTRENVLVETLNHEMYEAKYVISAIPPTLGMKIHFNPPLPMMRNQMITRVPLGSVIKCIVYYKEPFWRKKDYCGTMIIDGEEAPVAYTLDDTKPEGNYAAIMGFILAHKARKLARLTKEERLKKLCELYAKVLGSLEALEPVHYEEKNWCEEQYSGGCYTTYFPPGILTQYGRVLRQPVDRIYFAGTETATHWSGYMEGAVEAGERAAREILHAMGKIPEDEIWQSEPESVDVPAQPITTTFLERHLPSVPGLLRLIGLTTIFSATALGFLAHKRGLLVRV

Homo sapiens = species: Homo sapiens; test: Selectivity ratio of Ki for human recombinant MAOA to Ki for human recombinant MAOB
Outline: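 Ki values were obtained from duplicate kynuramine-oxidation IC50 data for insect-cell recombinant human MAO-A and MAO-B by the Cheng–Prusoff equation. […] The ratio is Ki(MAO-A)/Ki(MAO-B).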

[2] = target: T2, Amine oxidase [flavin-containing] A (Homo sapiens, UniProt P21397); test: Inhibition of human recombinant MAOA expressed in insect cells by fluorescence assay
T2 sequence (P21397 whole entry): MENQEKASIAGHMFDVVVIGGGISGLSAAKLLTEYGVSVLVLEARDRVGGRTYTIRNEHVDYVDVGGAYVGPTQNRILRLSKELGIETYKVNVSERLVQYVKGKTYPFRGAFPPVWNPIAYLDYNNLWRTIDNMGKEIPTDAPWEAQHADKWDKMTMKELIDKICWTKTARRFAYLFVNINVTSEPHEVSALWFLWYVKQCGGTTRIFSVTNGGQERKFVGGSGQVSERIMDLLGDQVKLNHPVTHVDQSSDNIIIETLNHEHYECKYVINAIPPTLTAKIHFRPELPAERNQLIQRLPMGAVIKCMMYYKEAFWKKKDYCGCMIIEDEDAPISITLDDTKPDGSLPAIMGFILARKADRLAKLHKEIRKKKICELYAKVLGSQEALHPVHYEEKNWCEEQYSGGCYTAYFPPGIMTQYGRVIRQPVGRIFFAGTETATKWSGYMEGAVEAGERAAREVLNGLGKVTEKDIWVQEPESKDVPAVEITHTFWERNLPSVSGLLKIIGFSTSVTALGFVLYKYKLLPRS
Outline: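 Insect-cell microsomal recombinant human MAO-A (0.0075 mg/mL) in 100 mM potassium phosphate, pH 7.4, made isotonic with KCl, with 45 µM kynuramine. Incubated 20 min at 37 °C and stopped with NaOH. 4-Hydroxyquinoline was read by fluorescence (ex 310/em 400 nm) against a calibration curve.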

[3] = target: T1, Amine oxidase [flavin-containing] B; test: Inhibition of human recombinant MAOB expressed in insect cells at 100 uM by fluorescence assay
[4] = target: T2, Amine oxidase [flavin-containing] A; test: Inhibition of human recombinant MAOA expressed in insect cells at 100 uM by fluorescence assay
[5] = target: T2, Amine oxidase [flavin-containing] A; test: Competitive inhibition of human recombinant MAOA expressed in insect cells at 2.5 to 10 uM by Lineweaver-Burk plot analysis
[6] = target: T1, Amine oxidase [flavin-containing] B; test: Competitive inhibition of human recombinant MAOB expressed in insect cells at 0.125 to 0.5 uM by Lineweaver-Burk plot analysis
Outline: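 Recombinant human MAO-B from insect cells (0.015 mg/mL) was run with 15–90 µM kynuramine, without inhibitor and with 0.125, 0.25 or 0.5 µM inhibitor. The assay was otherwise the standard fluorescence procedure. Lineweaver–Burk plots were fitted by linear regression.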

[7] = target: T2, Amine oxidase [flavin-containing] A; test: Inhibition of human recombinant MAOA expressed in insect cells at 9.76 uM by fluorescence assay; details: TDE = time-dependent effect
Outline: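 Reversibility test: recombinant human MAO-A (0.03 mg/mL) was preincubated 0, 15, 30 or 60 min at 37 °C with 9.76 µM inhibitor in isotonic pH 7.4 phosphate buffer. […] Residual rate was measured by 4-hydroxyquinoline fluorescence, in triplicate, mean ± SD.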

[8] = target: T1, Amine oxidase [flavin-containing] B; test: Inhibition of human recombinant MAOB expressed in insect cells at 2.8 uM by fluorescence assay; details: TDE = time-dependent effect

Row | SMILES | IC50 [1] | Ki [1] | Ratio Ki (Homo sapiens) | IC50 [2] | Ki [2] | inhibition (INH) [3] | inhibition (INH) [4] | inhibition (INH) [5] | inhibition (INH) [6] | inhibition (INH) [7] | inhibition (INH) [8]
1 | O=C1Nc2cc(-c3ccccc3)ccc2C1=O | 8.52 µM | 3.67 µM | 0.333 | 4.64 µM | 1.22 µM | – | – | – | – | – | –
2 | Nc1ccc(Oc2ccccc2)cc1 [4-PHENOXYANILINE] | 303 µM | 131 µM | 0.185 | 91.4 µM | 24.1 µM | – | – | – | – | – | –
3 | Nc1ccc(-c2ccccc2)cc1 [BIPHENYL-4-AMINE] | – | – | – | – | – | Not Active | Not Active | – | – | – | –
4 | Nc1cccc(/C=C/c2ccccc2)c1 | 5.74 µM | 2.47 µM | 3.24 | 30.4 µM | 8.01 µM | – | – | – | – | – | –
5 | O=C1Nc2cc(/C=C/c3ccccc3)ccc2C1=O [(E)-6-STYRYLISATIN] | – | – | – | 2.72 µM | 0.717 µM | – | – | – | – | – | –
6 | Nc1cccc(CCc2ccccc2)c1 | – | – | – | 355 µM | 93.5 µM | – | – | – | – | – | –
7 | O=C1Nc2ccc(OCc3ccccc3)cc2C1=O | 0.103 µM | 0.044 µM | 27.4 | 4.62 µM | 1.22 µM | – | – | – | – | – | –
8 | O=C1Nc2cc(Oc3ccccc3)ccc2C1=O | 9.91 µM | 4.27 µM | 3.84 | 62.2 µM | 16.4 µM | – | – | – | – | – | –
9 | Nc1ccc(CCc2ccccc2)cc1 | – | – | – | 131 µM | 34.5 µM | – | – | – | – | – | –
10 | Cl.Nc1ccc(CCCCc2ccccc2)cc1 | 5.55 µM | 2.39 µM | – | – | – | – | Not Active | – | – | – | –
11 | O=C1Nc2cc(CCc3ccccc3)ccc2C1=O | 9.93 µM | 4.28 µM | 0.427 | 6.93 µM | 1.83 µM | – | – | – | – | – | –
12 | O=C1Nc2cc(OCc3ccccc3)ccc2C1=O | 0.138 µM | 0.059 µM | 321 | 72.4 µM | 19.1 µM | – | – | – | – | – | –
13 | O=C1Nc2ccc(/C=C/c3ccccc3)cc2C1=O | 0.009 µM | 0.004 µM | 15.8 | 0.233 µM | 0.061 µM | – | – | – | – | – | –
14 | Nc1ccc(/C=C/c2ccccc2)cc1 [(E)-4-STYRYLANILINE] | 6.34 µM | 2.73 µM | 2.44 | 25.3 µM | 6.67 µM | – | – | – | – | – | –
15 | Nc1ccc(Oc2ccc(Cl)cc2)cc1 | 16.8 µM | 7.24 µM | 1.07 | 29.3 µM | 7.72 µM | – | – | – | – | – | –
16 | Nc1cccc(Oc2ccccc2)c1 [3-PHENOXYANILINE] | – | – | – | – | – | – | Not Active | – | – | – | –
17 | Nc1cccc(-c2ccccc2)c1 | – | – | – | 68.6 µM | 18.1 µM | Not Active | – | – | – | – | –
18 | O=C1Nc2ccc(-c3ccccc3)cc2C1=O | 1.19 µM | 0.513 µM | 0.289 | 0.562 µM | 0.148 µM | – | – | – | – | – | –
19 | O=C1Nc2ccc(Oc3ccccc3)cc2C1=O | 1.54 µM | 0.663 µM | 3.75 | 9.44 µM | 2.49 µM | – | – | – | – | – | –
20 | Nc1ccc(OCc2ccccc2)cc1 [4-BENZYLOXYANILINE] | 12.8 µM | 5.51 µM | 9.13 | 191 µM | 50.3 µM | – | – | – | – | – | –
21 | Nc1cccc(OCc2ccccc2)c1 [3-(BENZYLOXY)ANILINE] | 23.4 µM | 10.1 µM | 12.2 | 466 µM | 123 µM | – | – | – | – | – | –
22 | O=C1Nc2ccc(CCCCc3ccccc3)cc2C1=O | 0.00066 µM | 0.00028 µM | 2030 | 2.19 µM | 0.577 µM | – | – | – | – | – | –
23 | O=C1Nc2ccc(CCc3ccccc3)cc2C1=O | 1.4 µM | 0.603 µM | 2.13 | 4.88 µM | 1.29 µM | – | – | Active | Active | tde | tde
24 | O=C1Nc2ccc(Oc3ccc(Cl)cc3)cc2C1=O | 0.066 µM | 0.028 µM | 113 | 12.2 µM | 3.21 µM | – | – | – | – | – | –
